Screens (PubChem BioAssay)
Shown is part of a subset that was picked to be rich in hits.
Insulin prom act: TRM-6 insulin promoter activation; activation, % at 2 µM; TRM-6 cells, insulin promoter eGFP reporter, imaging; plate-scaled: unstimulated 0, stimulated control 100; 130,000 compounds, 0.81% hits; AID 1296;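 active = activation at 2 µM above a set limit, confirmed on inspection of the cell images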;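 note: share of cells whose green reporter signal exceeds an intensity cutoff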
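Test system: human fetal islet-derived TRM-6 cells with tamoxifen-inducible insulin promoter–eGFP reporter. Compound dosing: 2 µM final, single concentration. Incubation: tamoxifen pre-incubation 15 h overnight, then compound exposure 48 h at 37 °C. Signal: fixed-cell fluorescence microscopy, eGFP plus Hoechst.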
Numbers stand for hits; n = inactive.

SMILES | Insulin prom act
O=C(Nn1c(C2CCC2)nc2ccccc2c1=O)c1cccs1 | n
O=C(c1ccc2c(c1)OCCO2)N1CCN(c2ccc([N+](=O)[O-])cc2)CC1 | n
CCCCc1ccc(S(=O)(=O)N2CCN(C(=O)c3ccco3)CC2)cc1 | n
N#CCCCCN1c2cccc3cccc(c23)S1(=O)=O | n
CC(=O)c1cccc(NC(=O)c2ccc(C)o2)c1 | n
CCCC(=O)Nc1ccc(C(=O)NNC(=O)COc2ccc(Br)c(C)c2)cc1 | n
CCN1C(C)=C(C)S/C1=C1\SC(=S)N(N)C1=O | n
COc1nc(N)c(S(=O)(=O)c2ccc(C)cc2)cc1C#N | 197
O=[N+]([O-])c1cc(C(F)(F)F)ccc1N1CCN(S(=O)(=O)c2ccc3ccccc3c2)CC1 | n
CCOc1ccc(CCNC(=O)C(CCC(N)=O)NC(=O)OCc2ccccc2)cc1OCC (stereo unspecified) | 229
Cc1cc(OCC(=O)Nc2ccc(CN3CCCCC3)cc2)ccc1Cl | n
Cc1ccc(OCn2c(=O)sc3ccccc32)cc1 | 437.1
Cc1ccc(C(=O)O)cc1-c1ccc(C=C2C(=O)c3ccccc3C2=O)o1 | n
O=C(CCSc1ccccc1)N1CCN(C(=O)c2ccco2)CC1 | n
COc1cccc(-n2c(SCC(N)=O)nnc2-c2ccncc2)c1 | n
CCCN1C(=O)c2cccc3c(N4CCCCC4)ccc(c23)C1=O | 245
COc1cccc(-n2c(SCC(N)=O)nc3c([nH]c4ccccc43)c2=O)c1 | 252.2
COc1ccccc1NC(=O)CNS(=O)(=O)c1ccccc1 | n
COCCNC(=O)C(OC(=O)CC1Sc2ccccc2NC1=O)c1ccccc1 (stereo unspecified) | 414
C=CCNC(=O)CC1C(=O)NCCN1Cc1c(F)cccc1Cl (stereo unspecified) | n
C=CCOc1c(CNc2cccc(C(=O)O)c2)cccc1OCC | n
COc1ccc(-c2sc(NC(C)=O)nc2-c2ccccc2)cc1 | n
COc1ccc(NC(=O)CSc2ccc3c4c(cccc24)C(=O)c2ccccc2-3)cc1 | n
COc1ccccc1NC(=O)NCC(=O)Nc1c(C)cccc1C | n
CCOC(=O)c1c(NC(=O)Cc2cccs2)sc(C(=O)NC2CCCCC2)c1C | 153.3
SMILES | Insulin prom act
Cc1cc(/C=C(\C#N)C(=O)NCc2ccco2)c(C)n1-c1ccc(C(=O)O)cc1 | n
COc1ccccc1NS(=O)(=O)c1cc(NC(=O)Cn2cnc3c2c(=O)n(C)c(=O)n3C)ccc1C | n
COc1ccc(C(=O)NC(=S)N2CCN(C)CC2)cc1Br | n
C=CCSc1nn2c(=O)c3ccccc3nc2s1 | 130
c1ccc2c(CNCCN3CCOCC3)cccc2c1 | n
O=C1C(=Cc2cccs2)C(=O)c2ccccc21 | n
COCCCN(C(=O)Nc1cccc(Cl)c1)C(C)c1ccccn1 (stereo unspecified) | 641.7
O=C(Cc1ccccc1)N/N=C/c1ccc(-c2ccc([N+](=O)[O-])cc2)o1 | n
CCOc1ccc(NS(=O)(=O)c2ccc(NC(=S)NC(C)=O)cc2)cc1 | n
CCc1ccc(-c2nc(CN3CCCC(C(=O)NCCc4ccc(OC)c(OC)c4)C3)c(C)o2)cc1 (stereo unspecified) | 121.4
O=C(Nc1ccccc1N1CCOCC1)c1ccccc1NS(=O)(=O)c1ccc(F)cc1 | n
CCOC(=O)N1CCC(NC(=O)C(NS(=O)(=O)c2ccc3c(c2)CCN3C(C)=O)C(C)C)CC1 (stereo unspecified) | n
CCN(CC)C1=CC2=CC(=C(C#N)C#N)CCC2CC1 (stereo unspecified) | 525
COc1cccc(C(=O)Nc2ccc(Cl)c(C(F)(F)F)c2)c1 | n
O=C(Nc1ccc(Cl)cc1)OCCn1nnnc1C(c1ccccc1)N1CCOCC1 (stereo unspecified) | 88.6
Cc1cccc(-n2c(C)cc(C=C3C(=O)c4ccccc4C3=O)c2C)c1 | n
O=C1c2ccccc2-c2onc3ccc(Oc4ccccc4)c1c23 | 400
COc1ccc(Nc2nnc(-c3ccc(N4CCOCC4)c([N+](=O)[O-])c3)c3ccccc23)cc1 | n
CCOC(=O)c1ccccc1NC(=O)COc1cc(=O)n(CC)c2ccccc12 | n
CCOc1cc(CNCCO)cc(Br)c1OCc1ccc(Cl)cc1Cl | n
c1ccc(-n2nnnc2OCCOc2nnnn2-c2ccccc2)cc1 | n
COc1ccccc1NC(=O)C1=C(C)Nc2nnnn2C1c1ccncc1 (stereo unspecified) | n
O=S(=O)(c1ccc(Cl)c(NC(=S)Nc2cccc(O)c2)c1)N1CCOCC1 | n
CCOC(=O)CSc1nc2ccccc2c(=O)n1CCN1CCOCC1 | n
N#Cc1cccc(NC(=O)CSc2ccccc2)c1 | n
SMILES | Insulin prom act
O=C(Nc1ccccc1N1CCOCC1)c1ccc2c(c1)OCO2 | 366.7
CC1CC(C)CN(C(=O)Cn2c(SCC(=O)N3CCc4ccccc4C3)nc3ccccc32)C1 (stereo unspecified) | n
O=C(Cn1c(C(F)(F)F)nc2ccccc21)c1ccc(F)cc1 | 84
CCC(C)(C)NC(=O)C(c1cccn1C)N(C(=O)Cn1nnc2ccccc21)c1ccc(OC)cc1OC (stereo unspecified) | n
CCC(Cc1ccccc1)NC(=O)CCn1cccc1 (stereo unspecified) | n
O=C(CNC1CCCCC1)NN=C(c1ccccc1)c1ccccc1 | n
O=C(CCc1ccc(S(=O)(=O)N2CCOCC2)cc1)N1CCc2ccccc2C1 | n
Cc1c(NC(=S)NC(=O)c2ccco2)c(=O)n(-c2ccccc2)n1C | n
NC(=O)C1CCN(C2CC(=O)NC2=O)CC1 (stereo unspecified) | n
CC(=O)c1ccc(NC(=S)NCc2cccnc2)cc1 | n
COc1ccccc1/C=C/C(=O)NC(=S)N(C)C1CCCCC1 | n
Cc1ccc(S(=O)(=O)Nc2ccc(N(C)C)cc2)cc1 | n
COc1ccc(NS(=O)(=O)c2cccc(N/C(=N\S(=O)(=O)c3ccccc3)c3ccc(F)cc3)c2)cc1 | n
O=C(c1ccco1)N1CCN(c2cc(N3CCOCC3)c(F)cc2[N+](=O)[O-])CC1 | n
CC(C)=NN/C(N)=N/C(=S)Nc1ccc(C)cc1 | n
COc1ccc(N(CC(=O)O)S(C)(=O)=O)cc1OC | n
O=C(NCCc1ccccc1Cl)C1CCN(S(=O)(=O)c2cccs2)CC1 | n
O=C1C2C3c4ccccc4C(Br)(c4ccccc43)C2C(=O)N1c1ccccc1O (stereo unspecified) | n
COc1ccc(C(=O)O/N=C(\N)c2ccncc2)cc1OC | n
COC(=O)C(CCSC)NC(=O)c1cc2c(n(-c3ccccc3)c1=O)CC(C)(C)CC2=O (stereo unspecified) | n
CCN(CC(=O)NCc1cccs1)S(=O)(=O)c1ccc(C(C)C)cc1 | n
O=C(CNC(=S)N(Cc1ccccc1)Cc1cccs1)NCc1ccc(F)cc1 | n
CCC1=Nc2cc(C(=O)NCCCOC(C)C)ccc2Sc2ccccc21 | 110
CCOC(=O)C1(Cc2ccccc2)CCN(Cc2ccon2)CC1 | n
Cc1ccc(S(=O)(=O)NNC(=O)C2CC=CCC2C(=O)O)cc1 (stereo unspecified) | n
COc1ccccc1Oc1nc([N+](=O)[O-])nn1CC(N)=O | n
CC1Cc2ccccc2N1C(=O)CSc1nnc(Cc2ccccc2)n1CCc1ccccc1 (stereo unspecified) | n
CC(C)c1cc(NC(=O)CCl)on1 | n
Cc1nn(CC(=O)c2cccc(Cl)c2)c(C)c1[N+](=O)[O-] | n
